Screens: PubChem BioAssay, several laboratories
Most compounds without a hit are left out; they make up all but 6.7% or so of the library.
CSC inhib – blocks cancer stem cells; cancer stem cell-like cells viability, luminescence; inhibition, % at 7.5 µM; 300,000 compounds, 1.1% hits; in the data active = inhibition above about 75%; inconclusive = no clear call, values can overlap the other calls; tested in HMLE shEcad cells
Beta cell apopt – beta cell apoptosis inhibition. protection from apoptosis, % (no concentration beside the values). INS-1E cytokine-induced death, ATP luminescence, 48 h; percent of positive-control rescue, neutral wells zero. 300,000 compounds, 0.8% hits;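 active = Every replicate reaches about 75%, or at least half do and their mean reaches it too, limit read from the data; inconclusive = At least half of replicates reach the limit but their mean does not; inactive = Under half of replicates reach the limit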;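 also: 0% = cytokine-treated negative control wells and 100% = positive control rescue; higher means more ATP so stronger rescue from cytokine killing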
PREPL inhibitor – human PREPL enzyme inhibition | recombinant PREPL, fluorescence polarization activity-based probe | inhibition, % at 5.96 µM | 320,000 compounds, 0.68% hits | AID 2751; in the data active = inhibition above about 43%;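 also: 0% = enzyme with DMSO and 100% = wells lacking enzyme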
Target sequence (Q4J6C6 whole entry, looked up): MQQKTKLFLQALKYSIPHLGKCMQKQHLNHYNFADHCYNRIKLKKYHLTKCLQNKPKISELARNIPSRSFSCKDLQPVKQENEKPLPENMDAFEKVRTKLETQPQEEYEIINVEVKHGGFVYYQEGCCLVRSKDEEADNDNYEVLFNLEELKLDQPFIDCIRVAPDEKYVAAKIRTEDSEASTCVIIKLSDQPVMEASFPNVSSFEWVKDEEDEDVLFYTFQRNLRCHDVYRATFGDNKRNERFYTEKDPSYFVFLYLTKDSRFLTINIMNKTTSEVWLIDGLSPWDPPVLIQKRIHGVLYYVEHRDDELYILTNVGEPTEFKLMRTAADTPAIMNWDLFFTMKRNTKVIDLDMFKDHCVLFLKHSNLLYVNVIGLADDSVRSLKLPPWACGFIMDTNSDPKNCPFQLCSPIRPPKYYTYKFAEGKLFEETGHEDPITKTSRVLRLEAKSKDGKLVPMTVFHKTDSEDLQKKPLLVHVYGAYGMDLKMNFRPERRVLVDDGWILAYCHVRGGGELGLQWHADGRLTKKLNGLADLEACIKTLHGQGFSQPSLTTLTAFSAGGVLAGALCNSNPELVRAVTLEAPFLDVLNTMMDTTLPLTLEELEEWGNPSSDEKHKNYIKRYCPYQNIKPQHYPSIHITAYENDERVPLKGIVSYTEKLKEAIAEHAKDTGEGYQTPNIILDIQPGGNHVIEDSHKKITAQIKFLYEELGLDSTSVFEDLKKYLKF
GRIN3A LBD mod – modulates the human NR3A ligand-binding domain; 340,000 compounds, 2.5% hits; Tm shift relative to glycine control, % at 25 µM; AID 1259313; NR3A LBD differential scanning fluorimetry, Tm shift; 0% = protein alone, 100% = glycine-bound protein;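 active = melting temperature shift of at least 10% of the positive control shift, at one fixed dose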
T cruzi inh – blocks replication of Trypanosoma cruzi; inhibition, % (test concentration not listed); 300,000 compounds, 1.4% hits; T. cruzi beta-gal in NIH3T3, luminescence, 90 h;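 active = mean inhibition across valid replicates above about 55%, limit read from the data; inconclusive = mean below that limit but half or more replicates reach it; inactive = mean below it, under half of replicates reach it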;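 also: signal also drops with host cell toxicity which is not excluded here; 0% = plate median of DMSO wells and 100% = zero luminescence signal; higher percent means less beta-gal luminescence so fewer parasites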
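System: NIH/3T3 fibroblasts plus reporter T. cruzi. Medium: DMEM plus 2% FBS. Probe or stimulus: 5000 reporter trypomastigotes per well. Compound: single 50 nL compound addition per well in DMSO. Incubation: co-culture of at least 90 h after 3 h attachment. Detection: GalScreen β-gal luminescence, detergent lysis, 60 min. Evaluation: parasite load inhibition, %.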
CHOP inhibitor – CHOP inhibition in unfolded protein response. CHO-K1 CHOP-promoter luciferase, tunicamycin-induced, 15-18 h. inhibition, % at 10 µM. 220,000 compounds, 3.8% hits;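 active = compounds that reduced the stress-induced luciferase reporter signal by more than about 70% of percent inhibition, limit read from the data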;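 also: 0% = tunicamycin plus vehicle and 100% = wells without tunicamycin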
* = called active by the depositor; ? = inconclusive; · = no result shown.

SMILES | CSC inhib | Beta cell apopt | PREPL inhibitor | GRIN3A LBD mod | T cruzi inh | CHOP inhibitor
O=C(NCc1cccnc1)/C(=C\c1ccc(-c2ccc(Br)cc2)o1)S(=O)(=O)c1ccccc1 | 10 | 107* | 2 | -11 | 30 | 106*
O=C1c2cccc3cccc(c23)C(=O)N1CCN1CCN(CC(O)COc2ccc3ccccc3c2)CC1 (stereo unspecified) | 104* | 47 | 3 | 0 | 34 | 16
Cc1c2c(n3c(nc4ccccc43)c1C#N)N(CCN(C)C)CC2 | -4 | 45 | 25 | 0 | 70* | -10
CCc1ccc(C2=NN(c3ccc(S(N)(=O)=O)cc3)C(c3ccc(F)cc3)C2)cc1 (stereo unspecified) | 31 | 18 | 28 | 8 | 29 | 90*
COc1ccc(C)cc1NC(=O)C1CCCCC1C(=O)O (stereo unspecified) | · | -7 | -7 | -1 | -2 | 29
COC(=O)Cn1c(=NC(=O)C(C)C)sc2c(C)cc(C)cc21 | -12 | 3 | -5 | 20* | -3 | 49
O=c1c2cc(NC(=S)NCCCN3CCC(Cc4ccccc4)CC3)ccc2nc2n1CCCCC2 | 101* | -3 | 14 | 0 | 57* | 47
COc1ccc(OCC(=O)Nc2nc3c(s2)CCCC3)cc1 | · | · | -8 | -1 | -1 | ·
O=C(Nc1ccc(Br)cn1)c1ccc(COc2c(F)c(F)cc(F)c2F)o1 | · | -1 | -33 | -2 | · | ·
Cc1ccc(-c2nc(Nc3cccc(O)c3)c3ccccc3n2)cc1 | 112* | 0 | 3 | 42* | 1 | ·
CC(COc1cccc2ccccc12)CN1CCN(C)CC1 (stereo unspecified) | 59 | 9 | 8 | -1 | 66* | 29
CC(=O)Nc1ccc(S(=O)(=O)Nc2nc3ccccc3nc2Cl)cc1 | -12 | -10 | 4 | 38* | -5 | ·
NS(=O)(=O)c1cccc(NS(=O)(=O)c2ccc(/C=C/C(=O)OCC(=O)c3ccc(Br)cc3)cc2)c1 | 25 | 2 | -29 | -1 | -9 | 7
CC(C)(C)C(=O)CN1C(=O)NC2(CCCc3ccccc32)C1=O (stereo unspecified) | -12 | 0 | -2 | 1 | -10 | ·
COc1ccc2oc(C(=O)NCCN3CCOCC3)c(C)c2c1OC | 1 | 4 | -3 | -7 | -6 | ·
Nc1ncnc2c1ncn2[C@@H]1O[C@H](CNS(=O)(=O)c2ccc3c(c2)CCN(C(=O)C(F)(F)F)C3)[C@@H](O)[C@H]1O | · | · | · | 3 | · | ·
CCCCCCOc1ccc(-c2ccc(C#N)cn2)cc1 | 7 | · | -2 | 3 | 8 | 74*
CCc1nc(SCC(=O)Nc2ccc(F)cc2F)c2c(=O)n(C)c(=O)n(C)c2n1 | -4 | 5 | -4 | 1 | -3 | ·
O=C(C1=C[C@@H](c2ccccc2)C[C@@H](OCc2ccc(CO)cc2)O1)N1CCOCC1 | -10 | -8 | 29 | -1 | 2 | -10
Cc1ccc2c(c1)-n1c(nc3cc(Cl)ccc3c1=O)C(CC(C)C)NC2=O (stereo unspecified) | · | 1 | 10 | · | · | ·
COc1ccc(-c2sc3ccccc3c2-c2ccc(O)cc2)cc1 | 107* | 9 | 15 | 14* | · | ·
N#Cc1c(N2CCN(C(=O)c3ccccc3)CC2)nc(-c2ccccc2)c2c1CCCC2 | 72 | 3 | 3 | -12 | 23 | 72*
COc1cccc(/C=C/c2nc(C#N)c(NCC(C)C)o2)c1 | 128* | 11 | 12 | -10 | 9 | ·
c1ccc(-c2cc(-c3nnc4n3N=C(c3ccc5ccccc5c3)CS4)[nH]n2)cc1 | 92* | 11 | -16 | 6 | 59* | -14
COc1ccc(CN2CCN(Cc3ccc(C)cc3)CC2)c(OC)c1 | 16 | -2 | -10 | -2 | 57* | ·
SMILES | CSC inhib | Beta cell apopt | PREPL inhibitor | GRIN3A LBD mod | T cruzi inh | CHOP inhibitor
O=C(Nc1nc2ccccc2n1CCOc1ccc(Cl)cc1)c1ccco1 | 24 | 48 | -77 | -14 | 57* | 47
CN(C)CC/C=C1\c2ccc(F)cc2Sc2cc(F)c(Cl)cc21 | 83* | · | -30 | -6 | 40 | ·
Cc1onc(-c2ccccc2)c1C(=O)NCCSCc1ccco1 | -7 | -1 | 4 | 0 | · | ·
C/C(=N\NC(=O)c1ccncc1)c1cc2ccccc2o1 | 1 | 0 | -6 | -4 | 17 | 9
C/C(CCc1oc2ccc(Cl)cc2c1-c1ccc(C)o1)=N\O | 4 | -1 | -7 | 0 | -10 | 75*
C=CCNc1nc2c(c(=O)[nH]c(=O)n2C)n1CCCc1ccccc1 | -5 | 4 | 13 | -3 | -5 | ·
CCC1CCC(NC(=O)Nc2cccc(OC)c2)CC1 (stereo unspecified) | · | 2 | 8 | -4 | 9 | -13
O=C(NCc1cccc(C(F)(F)F)c1)C1CCCN(c2ncccn2)C1 (stereo unspecified) | 10 | -12 | 5 | 1 | -9 | 3
COc1ccc(C(=O)c2ccc3oc(-c4ccc(OC)cc4)c(C#CCCO)c3c2)cc1 | 0 | 4 | 10 | -5 | 39 | ·
Cc1c(Cl)cccc1NC(=O)CCN1C(=O)C2CC=CCC2C1=O (stereo unspecified) | -8 | 1 | 3 | 11* | 9 | ·
CCOc1cccc(N2C(=O)CC(NCc3ccc(S(N)(=O)=O)cc3)C2=O)c1 (stereo unspecified) | 5 | -5 | -11 | 2 | -1 | 34
Cc1ccc(C(=O)c2cc3c(cc2N)OCCO3)cc1 | 1 | -7 | 3 | 1 | -14 | 73*
Cc1noc(NS(=O)(=O)c2ccc(NC(=O)c3cc(F)c(F)c(F)c3F)cc2)c1C | · | · | · | 92* | · | ·
COc1cccc(OC)c1C(=O)Nc1cccc(NC(=O)c2cccs2)c1 | -12 | -1 | -13 | 0 | 17 | ·
Cc1ccc(C(=O)NC(NC(=S)Nc2ccc(S(N)(=O)=O)cc2)C(Cl)(Cl)Cl)cc1 (stereo unspecified) | 5 | 0 | 7 | 19* | 3 | 23
CC(=O)N1CCN(c2ccc(NCc3ccccc3)cc2)CC1 | 2 | · | 38 | 0 | -4 | -23
Cc1cc(Oc2ccccc2)nc(-c2ccccc2)n1 | 7 | -7 | 2 | 2 | -3 | 78*
O=C(NC(NC(=S)Nc1ccc(Cl)cc1Cl)C(Cl)(Cl)Cl)c1cccc([N+](=O)[O-])c1 (stereo unspecified) | 128* | 97* | -4 | 21* | 74* | 67
COc1cc(OC)c(S(=O)(=O)Nc2ccc(C(=O)O)cc2)cc1S(=O)(=O)Nc1ccc(C(=O)O)cc1 | -13 | -7 | -5 | -3 | -1 | ·
